Laboratory results: ChEMBL document CHEMBL1150203, “Antimicrobial diterpenes of Croton sonderianus, 1. Hardwickic and 3,4-secotrachylobanoic acids” (1991)
Values after ≈ are worked out from the molar mass of the structure shown. Structures can show the parent of a compound that is named as a salt. Active and inactive are the calls of the source. The calls are words filed in the database; no cut-off is given here.

Tests used:
[1] = tested on: Pseudomonas aeruginosa; experiment: Antibacterial activity against Pseudomonas aeruginosa ATCC 15442 at 1 mg/ml after 24 hrs by agar-well diffusion assay; assay type: functional
Outline: (§1)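 Agar-well diffusion on eugon agar, bacteria streaked by quadrant method from broth culture diluted 1:10 in sterile water; 11 mm wells given 100 μl of compound at 1 mg/ml; 37° incubation. Zone width (mm) read at 24 and 48 h, coded –, + (1–2), ++ (3–6), +++ (7–12), ++++ (>13); streptomycin sulfate positive control.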

[2] = tested on: Staphylococcus aureus; experiment: Antibacterial activity against Staphylococcus aureus ATCC 6538 at 1 mg/ml after 48 hrs by agar-well diffusion assay; assay type: functional; conditions: for zone of inhibition at 1000 µg/mL: ATCC 6538, 48 h, read-out: IZ; outline: as §1
[3] = tested on: Bacillus subtilis; experiment: Antibacterial activity against Bacillus subtilis ATCC 6633 at 1 mg/ml after 24 hrs by agar-well diffusion assay; assay type: functional; conditions: ATCC 6633, 24 h, read-out: IZ; outline: as §1
[4] = tested on: Mycolicibacterium smegmatis; experiment: Antibacterial activity against Mycobacterium smegmatis ATCC 607 at 1 mg/ml after 48 hrs by agar-well diffusion assay; assay type: functional; conditions: ATCC 607, 48 h, read-out: IZ
Outline: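 Quadrant-streaked eugon agar plates (broth culture diluted 1:10 in water) with 11 mm wells receiving 100 μl of 1 mg/ml compound, incubated at 37°; inhibition zone width in mm scored at 48 h and 72 h as –, +, ++, +++, ++++ (1–2, 3–6, 7–12, >13 mm); streptomycin sulfate control.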

[5] = tested on: Bacillus subtilis; experiment: Antibacterial activity against Bacillus subtilis ATCC 6633 at 1 mg/ml after 48 hrs by agar-well diffusion assay; assay type: functional; conditions: ATCC 6633, 48 h, read-out: IZ; outline: as §1
[6] = tested on: Escherichia coli; experiment: Antibacterial activity against Escherichia coli ATCC 10536 at 1 mg/ml after 24 hrs by agar-well diffusion assay; assay type: functional; outline: as §1
[7] = tested on: Pseudomonas aeruginosa; experiment: Antibacterial activity against Pseudomonas aeruginosa ATCC 15442 at 1 mg/ml after 48 hrs by agar-well diffusion assay; assay type: functional; outline: as §1
[8] = tested on: Staphylococcus aureus; experiment: Antibacterial activity against Staphylococcus aureus ATCC 6538 at 1 mg/ml after 24 hrs by agar-well diffusion assay; assay type: functional; conditions: for zone of inhibition at 1000 µg/mL: ATCC 6538, 24 h, read-out: IZ; outline: as §1
[9] = tested on: Escherichia coli; experiment: Antibacterial activity against Escherichia coli ATCC 10536 at 1 mg/ml after 48 hrs by agar-well diffusion assay; assay type: functional; outline: as §1
[10] = tested on: Mycolicibacterium smegmatis; experiment: Antibacterial activity against Mycobacterium smegmatis ATCC 607 at 1 mg/ml after 48 hrs by agar-well diffusion assay; conditions: ATCC 607, 48 h, read-out: IZ
[11] = tested on: Saccharomyces cerevisiae; experiment: Antifungal activity against Saccharomyces cerevisiae ATCC 9763 at 1 mg/ml after 48 hrs by agar-well diffusion assay; assay type: functional
Outline: (§2)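 Fungi and yeasts streaked on mycophil agar from broth culture diluted 1:10 in sterile water; 100 μl of compound at 1 mg/ml placed in 11 mm cork-borer wells; plates held at 30°. Inhibition zone width (mm) recorded at 48 and 72 h and coded – to ++++ (1–2, 3–6, 7–12, >13 mm); amphotericin B positive control.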

[12] = tested on: Candida albicans; experiment: Antifungal activity against Candida albicans ATCC 10231 at 1 mg/ml after 72 hrs by agar-well diffusion assay; assay type: functional; conditions: ATCC 10231, 72 h, read-out: IZ; outline: as §2
[13] = tested on: Helminthosporium; experiment: Antifungal activity against Helminthosporium ATCC 4671 at 1 mg/ml after 48 hrs by agar-well diffusion assay; assay type: functional; conditions: for zone of inhibition at 1000 µg/mL: ATCC 4671, 48 h, read-out: IZ; outline: as §2
[14] = tested on: Aspergillus niger; experiment: Antifungal activity against Aspergillus niger ATCC 16888 at 1 mg/ml after 72 hrs by agar-well diffusion assay; assay type: functional; outline: as §2
[15] = tested on: Helminthosporium; experiment: Antifungal activity against Helminthosporium ATCC 4671 at 1 mg/ml after 72 hrs by agar-well diffusion assay; assay type: functional; conditions: for zone of inhibition at 1000 µg/mL: ATCC 4671, 72 h, read-out: IZ; outline: as §2
[16] = tested on: Candida albicans; experiment: Antifungal activity against Candida albicans ATCC 10231 at 1 mg/ml after 48 hrs by agar-well diffusion assay; assay type: functional; conditions: ATCC 10231, 48 h, read-out: IZ; outline: as §2
[17] = tested on: Trichophyton mentagrophytes; experiment: Antifungal activity against Trichophyton mentagrophytes ATCC 9972 at 1 mg/ml after 72 hrs by agar-well diffusion assay; assay type: functional; conditions: for zone of inhibition at 1000 µg/mL: ATCC 9972, 72 h, read-out: IZ; outline: as §2
[18] = tested on: Trametes sanguinea; experiment: Antifungal activity against Polyporus sanguineus ATCC 16422 at 1 mg/ml after 48 hrs by agar-well diffusion assay; assay type: functional; outline: as §2
[19] = tested on: Aspergillus niger; experiment: Antifungal activity against Aspergillus niger ATCC 16888 at 1 mg/ml after 48 hrs by agar-well diffusion assay; assay type: functional; outline: as §2
[20] = tested on: Saccharomyces cerevisiae; experiment: Antifungal activity against Saccharomyces cerevisiae ATCC 9763 at 1 mg/ml after 72 hrs by agar-well diffusion assay; assay type: functional; outline: as §2
[21] = tested on: Trametes sanguinea; experiment: Antifungal activity against Polyporus sanguineus ATCC 16422 at 1 mg/ml after 72 hrs by agar-well diffusion assay; assay type: functional; outline: as §2
[22] = tested on: Trichophyton mentagrophytes; experiment: Antifungal activity against Trichophyton mentagrophytes ATCC 9972 at 1 mg/ml after 48 hrs by agar-well diffusion assay; assay type: functional; conditions: for zone of inhibition at 1000 µg/mL: ATCC 9972, 48 h, read-out: IZ; outline: as §2
[23] = tested on: Bacillus subtilis; experiment: Antibacterial activity against Bacillus subtilis ATCC 6633 after 48 hrs by twofold serial dilution method; assay type: functional; conditions: ATCC 6633, 48 h
[24] = tested on: Bacillus subtilis; experiment: Antibacterial activity against Bacillus subtilis ATCC 6633 after 24 hrs by twofold serial dilution method; assay type: functional; conditions: ATCC 6633, 24 h

| Structure (SMILES) | inhibition zone (IZ) [1] | zone of inhibition at 1000 µg/mL [2] [mm] | zone of inhibition at 1000 µg/mL [3] [mm] | zone of inhibition at 1000 µg/mL [4] [mm] | zone of inhibition at 1000 µg/mL [5] [mm] | inhibition zone (IZ) [6] | inhibition zone (IZ) [7] | zone of inhibition at 1000 µg/mL [8] [mm] | inhibition zone (IZ) [9] | zone of inhibition at 1000 µg/mL [10] [mm] | inhibition zone (IZ) [11] | zone of inhibition at 1000 µg/mL [12] [mm] | inhibition zone (IZ) [14] | zone of inhibition at 1000 µg/mL [16] [mm] | inhibition zone (IZ) [18] | inhibition zone (IZ) [19] | inhibition zone (IZ) [20] | inhibition zone (IZ) [21] | also measured |
| --- | --- | --- | --- | --- | --- | --- | --- | --- | --- | --- | --- | --- | --- | --- | --- | --- | --- | --- | --- |
| C=C(C)[C@@H]1CC[C@@]23C[C@@H]4[C@@H](C[C@H]2[C@]1(C)CCC(=O)OC)[C@@]4(C)C3 | inactive | 1 | 1 | 1 | 1 | inactive | inactive | 1 | inactive | 1 | – | – | – | – | – | – | – | – | – |
| COC(=O)CC[C@]1(C)C(C(C)=O)CC[C@@]23C[C@@H]4[C@@H](CC21)[C@@]4(C)C3 (some centres undefined) | inactive | – | 7 | – | 3 | inactive | inactive | – | inactive | 3 | inactive | 1 | inactive | 1 | inactive | inactive | inactive | inactive | inhibition zone (IZ) [13]: inactive; inhibition zone (IZ) [2]: inactive; inhibition zone (IZ) [15]: inactive; inhibition zone (IZ) [17]: inactive; inhibition zone (IZ) [8]: inactive; inhibition zone (IZ) [22]: inactive |
| CN[C@@H]1[C@H](O[C@H]2[C@H](O[C@H]3[C@H](O)[C@@H](O)[C@H](N=C(N)N)[C@@H](O)[C@@H]3N=C(N)N)O[C@@H](C)[C@]2(O)C=O)O[C@@H](CO)[C@H](O)[C@H]1O [STREPTOMYCIN] | – | – | – | – | – | – | – | – | – | – | – | – | – | – | – | – | – | – | MIC [23]: 3.12 µg/mL (≈ 5.36 µM); MIC [24]: 3.12 µg/mL (≈ 5.36 µM) |
| C[C@@H]1CC[C@@]2(C)C(CO)=CCC[C@@H]2[C@@]1(C)CCc1ccoc1 [HARDWICKIOL] | inactive | 3 | 3 | 7 | 3 | inactive | inactive | 3 | inactive | 7 | – | 7 | inactive | 3 | inactive | inactive | – | inactive | zone of inhibition at 1000 µg/mL ([11]; ATCC 9763, 48 h, read-out: IZ): 3 mm; zone of inhibition at 1000 µg/mL [13]: 3 mm; zone of inhibition at 1000 µg/mL [15]: 1 mm; zone of inhibition at 1000 µg/mL [17]: 3 mm; zone of inhibition at 1000 µg/mL ([20]; ATCC 9763, 72 h, read-out: IZ): 3 mm; zone of inhibition at 1000 µg/mL [22]: 7 mm |
| C=C(C)[C@@H]1CC[C@@]23C[C@@H]4[C@@H](C[C@H]2[C@]1(C)CCCO)[C@@]4(C)C3 | inactive | – | 3 | 1 | 3 | inactive | inactive | 1 | inactive | 1 | inactive | 1 | inactive | 1 | inactive | inactive | inactive | inactive | inhibition zone (IZ) [13]: inactive; inhibition zone (IZ) [2]: inactive; inhibition zone (IZ) [15]: inactive; inhibition zone (IZ) [17]: inactive; inhibition zone (IZ) [22]: inactive |
| CN[C@@H]1[C@H](O[C@H]2[C@H](O[C@H]3[C@H](O)[C@@H](O)[C@H](N=C(N)N)[C@@H](O)[C@@H]3N=C(N)N)O[C@@H](C)[C@]2(O)C=O)O[C@@H](CO)[C@H](O)[C@H]1O [STREPTOMYCIN SULFATE] | – | 7 | 7 | > 12 | 7 | – | – | 7 | – | > 12 | – | – | – | – | – | – | – | – | zone of inhibition at 1000 µg/mL ([1]; ATCC 15442, 24 h, read-out: IZ): 7 mm; zone of inhibition at 1000 µg/mL ([6]; ATCC 10536, 24 h, read-out: IZ): 7 mm; zone of inhibition at 1000 µg/mL ([7]; ATCC 15442, 48 h, read-out: IZ): 3 mm; zone of inhibition at 1000 µg/mL ([9]; ATCC 10536, 48 h, read-out: IZ): 7 mm |
| COC(=O)C1=CCC[C@@H]2[C@@](C)(CCc3ccoc3)[C@H](C)CC[C@@]12C [HARDWICKIC ACID METHYL ESTER] | inactive | 1 | 1 | 1 | 1 | inactive | inactive | 1 | inactive | 1 | inactive | 1 | inactive | 1 | inactive | inactive | inactive | inactive | zone of inhibition at 1000 µg/mL [13]: 1 mm; zone of inhibition at 1000 µg/mL [15]: 1 mm; zone of inhibition at 1000 µg/mL [17]: 1 mm; zone of inhibition at 1000 µg/mL [22]: 1 mm |
